ChEMBL document CHEMBL1129380, “Synthesis, activity, and molecular modeling of a new series of tricyclic pyridazinones as selective aldose reductase inhibitors” (J Med Chem, 1996)

Experiments:
[1] = target: Aldo-keto reductase family 1 member B1 (Bos taurus, UniProt P16116); test: (§1) Evaluated for inhibition of Aldose reductase 2
Outline: (§2)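 Calf lens ALR2, partially purified by DE-52 (6.5 mU/mg), at 3.5 mU/mL. Assay at 37 °C with 4.7 mM D,L-glyceraldehyde and 0.11 mM NADPH in 0.25 M sodium phosphate, pH 6.8, with 0.38 M ammonium sulfate. Inhibitor in DMSO (1% final). A340 decrease corrected by a no-substrate blank.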

[2] = target: Sorbitol dehydrogenase (Ovis aries) (UniProt P07846); test: Inhibition of sorbitol dehydrogenase from sheep liver (40 U/mg of protein)
Sequence of Sorbitol dehydrogenase (Ovis aries) (P07846 whole entry, looked up): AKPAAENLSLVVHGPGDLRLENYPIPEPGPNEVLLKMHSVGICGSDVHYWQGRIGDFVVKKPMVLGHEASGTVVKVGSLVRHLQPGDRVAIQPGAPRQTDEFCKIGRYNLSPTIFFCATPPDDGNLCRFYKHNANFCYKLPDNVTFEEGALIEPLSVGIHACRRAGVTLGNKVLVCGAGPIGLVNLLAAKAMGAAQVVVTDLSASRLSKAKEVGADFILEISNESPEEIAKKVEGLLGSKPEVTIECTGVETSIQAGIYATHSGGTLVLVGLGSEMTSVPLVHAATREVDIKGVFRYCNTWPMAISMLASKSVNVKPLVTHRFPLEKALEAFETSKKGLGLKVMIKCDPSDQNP

Bos taurus = species: Bos taurus; test: Inhibition of Aldehyde reductase 1; parameters: concentration or dose not given beside the values; details: concentration not given here
Outline: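 Partially purified bovine kidney ALR1 (ammonium sulfate fractionation plus DEAE-52 batch step, 11.3 mU/mg), at 3.5 mU/mL. Assay at 37 °C with 20 mM D-glucuronate and 0.12 mM NADPH in 0.1 M sodium phosphate, pH 7.2. Inhibitor added in DMSO, kept at 1%. NADPH oxidation read at 340 nm against a substrate-free blank. IC50 from the log dose–inhibition curve, duplicates.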

[3] = target: Sorbitol dehydrogenase (Ovis aries) (UniProt P07846); test: Inhibition of sorbitol dehydrogenase from sheep liver (40 U/mg of protein); details: concentration not given here
[4] = target: T1, Glutathione reductase, mitochondrial (Homo sapiens) (UniProt P00390); test: (§3) Inhibition of glutathione reductase; details: Saccharomyces cerevisiae; concentration not given here
T1 sequence (whole entry): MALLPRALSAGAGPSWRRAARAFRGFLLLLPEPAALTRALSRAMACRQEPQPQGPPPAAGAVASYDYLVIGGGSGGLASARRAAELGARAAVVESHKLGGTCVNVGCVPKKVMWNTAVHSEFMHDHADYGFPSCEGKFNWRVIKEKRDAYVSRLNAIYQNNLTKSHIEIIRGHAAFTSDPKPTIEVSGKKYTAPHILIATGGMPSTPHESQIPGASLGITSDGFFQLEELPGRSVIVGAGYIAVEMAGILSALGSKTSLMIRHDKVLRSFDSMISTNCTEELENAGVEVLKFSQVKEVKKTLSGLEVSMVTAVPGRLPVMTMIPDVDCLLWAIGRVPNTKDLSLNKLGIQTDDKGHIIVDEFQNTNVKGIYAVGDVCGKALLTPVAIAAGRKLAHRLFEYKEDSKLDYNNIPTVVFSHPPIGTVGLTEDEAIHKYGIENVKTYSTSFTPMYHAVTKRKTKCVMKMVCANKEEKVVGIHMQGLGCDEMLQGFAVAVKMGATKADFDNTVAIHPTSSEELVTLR

[5] = target: Aldo-keto reductase family 1 member B1 (Bos taurus) (UniProt P16116); test: as §1; outline: as §2
[6] = target: T1, Glutathione reductase, mitochondrial (Homo sapiens); test: Inhibition of glutathione reductase at 138 uM; details: Saccharomyces cerevisiae
[7] = target: T2, Glutathione reductase, mitochondrial (Homo sapiens, UniProt P00390); test: as §3; parameters: species or system Saccharomyces cerevisiae
T2 sequence (P00390 whole entry): T1 sequence (whole entry)

[8] = target: T1, Glutathione reductase, mitochondrial (Homo sapiens); test: Inhibition of glutathione reductase at 149 uM; details: Saccharomyces cerevisiae

| IC50 [1] [µM] | IC50 [2] | inhibition (Bos taurus) [%] | Compound | further results |
| --- | --- | --- | --- | --- |
| 76.2 | No inhibition | 15.1 | O=C(O)Cn1nc2c(cc1=O)CCCc1ccccc1-2 | – |
| – | – | – | COc1ccc2c(C(=S)N(C)CC(=O)O)cccc2c1C(F)(F)F [TOLRESTAT] | inhibition [3]: 16.4% |
| 162 | No inhibition | 8 | COc1cc2c(cc1OC)-c1nn(CCC(=O)O)c(=O)cc1CC2 | – |
| 114 | No inhibition | 11.3 | COc1cc2c(cc1OC)-c1nn(CC(=O)O)c(=O)cc1CC2 | – |
| 33 | No inhibition | – | O=C(O)Cn1nc2c(c(C(=O)O)c1=O)CCc1ccccc1-2 | inhibition [4]: 23.7% |
| 6.44 | No inhibition | – | Cc1cc(C)c2c(c1)-c1nn(CC(=O)O)c(=O)cc1CC2 | – |
| 51.5 | No inhibition | – | Cc1cc(C)c2c(c1)-c1nn(CCC(=O)O)c(=O)cc1CC2 | – |
| – | No inhibition | – | O=C(O)Cn1nc2c(c(C(=O)O)c1=O)Cc1ccccc1-2 | inhibition [4]: 22.3%; inhibition [5]: 32.4% |
| 11.4 | No inhibition | – | O=C(O)CCCn1nc2c(cc1=O)CCc1ccccc1-2 | – |
| – | No inhibition | – | O=C1NC(=O)[C@@]2(CCOc3ccc(F)cc32)N1 [SORBINIL] | – |
| 12.6 | No inhibition | – | O=C(O)Cn1nc2c(cc1=O)CCc1ccccc1-2 | inhibition [6]: 4.2% |
| 17.4 | No inhibition | 22.1 | Cc1cc(C)c2c(c1)-c1nn(CCCC(=O)O)c(=O)cc1CC2 | – |
| – | – | 10.3 | O=C(O)Cn1nc2c(c(C(=O)O)c1=O)CCCc1ccccc1-2 | inhibition [5]: 12.1% |
| 7.56 | No inhibition | 10.1 | COc1cc2c(cc1OC)-c1nn(CCCC(=O)O)c(=O)cc1CC2 | – |
| – | No inhibition | 8.3 | O=C(O)c1c(O)nnc2c1CCc1ccccc1-2 | inhibition [5]: 9.9% |
| – | No inhibition | 0 | O=C(O)c1c(O)nnc2c1Cc1ccccc1-2 | Inhibition [7]: 12.3%; inhibition [5]: 5.3% |
| 63.5 | – | 21.8 | Cc1cc(C)c2c(c1)C1=NN(CC(=O)O)C(=O)CC1CC2 (stereo unspecified) | – |
| – | – | – | O=C(O)c1c2c(n[nH]c1=O)-c1ccccc1CC2 | Inhibition [7]: 18.9% |
| – | – | 6.8 | O=C(O)c1c2c(n[nH]c1=O)-c1ccccc1CCC2 | inhibition [5]: 13.2% |
| 133 | No inhibition | 32.7 | O=C(O)CCn1nc2c(cc1=O)CCc1ccccc1-2 | – |
| – | No inhibition | – | O=C(O)Cn1nc2c(cc1=O)Cc1ccccc1-2 | inhibition [4]: 9.4%; inhibition [5]: 35.8% |
| 26.4 | No inhibition | 44.1 | COc1cc2c(cc1OC)-c1nn(CC(=O)O)c(=O)cc1C2 | inhibition [8]: 11.2% |
